Measurements reported in ChEMBL document CHEMBL4422635, “Structure-Based Discovery of a Subtype-Selective Inhibitor Targeting a Transient Receptor Potential Vanilloid Channel” (J Med Chem, 2019).
Calls of active or inactive are those of the source. No cut-off for these calls is given here.

What was measured:
[1] = system: Mus musculus; assay: Antagonist activity at mouse TRPV2/LPAR1 expressed in LPA-stimulated HEK293T cells assessed as inhibition of 2-APB evoked currents at 10 uM dosed 3 mins after LPA stimulation by whole-cell patch clamp assay
Summary of the method: (§1)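 Whole-cell voltage clamp of transiently transfected HEK293T cells co-expressing GFP, recorded 36-96 h post-transfection. Hold -60 mV; pipettes 3-7 MΩ. Bath 165 mM NaCl, 10 mM HEPES pH 7.3; pipette 140 mM KCl, 10 mM HEPES pH 7.3. Room temperature (~25 °C). IC50 from Hill fits of I/I0, the current ratio after vs before inhibitor; mean ± SEM.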

[2] = biological target: T1, Transient receptor potential cation channel subfamily V member 2 (Homo sapiens) (UniProt Q9Y5S1); assay: Antagonist activity at TRPV2 in human PC3M cells assessed as inhibition of LPA-induced intracellular calcium levels at 100 uM Fluo-4 AM-based fluorescence assay; type: cell-based
T1 sequence (whole entry): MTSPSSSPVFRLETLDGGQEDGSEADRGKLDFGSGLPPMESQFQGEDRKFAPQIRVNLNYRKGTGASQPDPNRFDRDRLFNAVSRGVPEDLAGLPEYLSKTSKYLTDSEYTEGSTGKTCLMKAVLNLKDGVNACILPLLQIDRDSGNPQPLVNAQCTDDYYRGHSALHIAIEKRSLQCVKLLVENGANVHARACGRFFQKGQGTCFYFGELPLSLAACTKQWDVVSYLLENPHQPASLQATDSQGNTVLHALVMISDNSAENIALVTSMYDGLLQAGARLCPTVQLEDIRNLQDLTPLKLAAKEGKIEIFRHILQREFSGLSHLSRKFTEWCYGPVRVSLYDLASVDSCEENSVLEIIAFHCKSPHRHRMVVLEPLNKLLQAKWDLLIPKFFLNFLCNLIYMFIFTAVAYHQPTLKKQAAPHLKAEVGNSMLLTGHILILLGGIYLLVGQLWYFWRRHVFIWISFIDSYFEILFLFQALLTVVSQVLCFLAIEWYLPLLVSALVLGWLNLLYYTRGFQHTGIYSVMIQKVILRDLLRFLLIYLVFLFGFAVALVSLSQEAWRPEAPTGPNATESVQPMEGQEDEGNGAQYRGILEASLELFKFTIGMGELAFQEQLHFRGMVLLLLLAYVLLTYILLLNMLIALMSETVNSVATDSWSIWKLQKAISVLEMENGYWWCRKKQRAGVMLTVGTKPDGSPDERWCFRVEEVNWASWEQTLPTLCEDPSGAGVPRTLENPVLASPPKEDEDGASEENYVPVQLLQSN
Summary of the method: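 PC-3M cells cultured 24 h, loaded with 2 μM Fluo-4 AM in HBSS for 45 min at 37 °C, then compound added. Cytoplasmic Ca2+ rise read as relative fluorescence at ex 485 / em 525 nm.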

[3] = system: T2, Transient receptor potential cation channel subfamily V member 2 (Mus musculus), Q9WTR1 [Q525E]; assay: Antagonist activity at mouse TRPV2 Q525E mutant expressed in HEK293T cells assessed as inhibition of 2-APB evoked currents at -60 mV holding potential by whole-cell patch clamp assay; type: cell-based; summary of the method: as §1
T2 sequence (whole entry): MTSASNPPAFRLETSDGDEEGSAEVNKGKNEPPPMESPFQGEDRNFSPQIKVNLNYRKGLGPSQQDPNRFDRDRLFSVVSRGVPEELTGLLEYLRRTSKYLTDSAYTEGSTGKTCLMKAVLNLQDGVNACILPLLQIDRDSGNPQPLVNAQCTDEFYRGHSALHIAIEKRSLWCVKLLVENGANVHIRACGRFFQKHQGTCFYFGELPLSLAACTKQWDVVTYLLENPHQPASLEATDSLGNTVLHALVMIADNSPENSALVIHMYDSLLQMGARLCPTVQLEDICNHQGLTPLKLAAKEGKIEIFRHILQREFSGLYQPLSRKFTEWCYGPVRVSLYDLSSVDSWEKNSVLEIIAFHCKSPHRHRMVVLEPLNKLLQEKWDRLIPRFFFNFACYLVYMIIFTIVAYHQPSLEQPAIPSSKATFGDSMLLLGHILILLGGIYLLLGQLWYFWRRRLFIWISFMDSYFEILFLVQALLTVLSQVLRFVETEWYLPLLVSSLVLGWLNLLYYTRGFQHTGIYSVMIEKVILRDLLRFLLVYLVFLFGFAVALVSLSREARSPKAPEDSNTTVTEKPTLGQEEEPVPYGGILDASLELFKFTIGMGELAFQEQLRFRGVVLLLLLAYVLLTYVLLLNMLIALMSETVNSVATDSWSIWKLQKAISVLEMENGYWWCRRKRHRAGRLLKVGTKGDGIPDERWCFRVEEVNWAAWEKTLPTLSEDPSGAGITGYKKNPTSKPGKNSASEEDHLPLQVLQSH

[4] = biological target: T3, Transient receptor potential cation channel subfamily V member 3 (Mus musculus) (UniProt Q8K424); assay: Antagonist activity at mouse TRPV3 expressed in HEK293T cells assessed as inhibition of 2-APB evoked currents at 3 to 10 uM -60 mV holding potential by whole-cell patch clamp assay; type: cell-based; summary of the method: as §1
T3 sequence (whole entry): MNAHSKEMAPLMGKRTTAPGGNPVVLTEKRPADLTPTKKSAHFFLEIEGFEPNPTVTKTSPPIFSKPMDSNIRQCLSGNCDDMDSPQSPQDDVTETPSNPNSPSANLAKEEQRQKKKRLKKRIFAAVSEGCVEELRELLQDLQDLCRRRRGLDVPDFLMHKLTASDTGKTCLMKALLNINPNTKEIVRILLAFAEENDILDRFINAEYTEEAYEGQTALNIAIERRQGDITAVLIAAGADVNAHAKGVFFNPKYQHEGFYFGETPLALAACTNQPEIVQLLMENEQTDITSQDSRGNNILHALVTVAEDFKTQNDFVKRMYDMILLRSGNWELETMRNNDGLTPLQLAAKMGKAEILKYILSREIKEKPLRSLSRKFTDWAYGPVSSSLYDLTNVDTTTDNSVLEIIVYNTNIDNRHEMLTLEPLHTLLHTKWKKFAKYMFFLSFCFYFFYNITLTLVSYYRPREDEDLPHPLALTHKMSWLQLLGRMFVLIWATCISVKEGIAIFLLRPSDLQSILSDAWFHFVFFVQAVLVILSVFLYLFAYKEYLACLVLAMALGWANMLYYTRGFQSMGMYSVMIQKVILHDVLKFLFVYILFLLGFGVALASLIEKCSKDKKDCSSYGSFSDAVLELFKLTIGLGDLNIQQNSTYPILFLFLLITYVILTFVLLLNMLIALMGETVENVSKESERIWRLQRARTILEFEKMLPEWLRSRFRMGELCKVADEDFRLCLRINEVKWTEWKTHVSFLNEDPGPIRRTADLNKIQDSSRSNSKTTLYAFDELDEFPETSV

[5] = system: PC-3M; assay: Antimetastatic activity in human PC3M cells at 5 to 20 uM after 24 hrs by transwell migration assay; type: functional, cell-based
Summary of the method: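 PC-3M cells kept in RPMI 1640 with 10% FBS at 37 °C, 5% CO2.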

`CCCN(C)c1cc(C(F)(F)F)nc(SCCC(=O)NCc2ccco2)n1` was tested, and the inhibition [1] was “Active”, the inhibition [2] was “Active” and the inhibition [3] was “inactive”. For the same molecule, the inhibition [4] was “inactive” and the Activity [5] was “Active”.
